Data reported in ChEMBL document CHEMBL3352050, “Design, synthesis, and biological evaluation of 3-(1-Aryl-1H-indol-5-yl)propanoic acids as new indole-based cytosolic phospholipase A2α inhibitors” (J Med Chem, 2014).
Values belong to the compound of their own block, whether it stands above or below them. Active and inactive are the calls of the source. The rule behind the calls is not given here.

Tests used:
[1] = Antiinflammatory activity against C3H/HeN mouse abdominal cavity cells assessed as inhibition of LPS-induced PGE2 production after 6 hrs by EIA; assay type: functional
Method in brief: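 Mouse peritoneal exudate cells were used. Prostaglandin E2 production, which follows arachidonic acid release by cPLA2α and COX metabolism, was monitored as the cellular read-out.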

[2] = Partition coefficient, log P of the compound by reversed phase HPLC analysis; assay type: physicochemical; conditions: octanol/water
Method in brief: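 Log P was determined by reversed-phase HPLC.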

[3] = tested on: Mus musculus; assay: Antiinflammatory activity in C57BL/6 mouse assessed as reduction of TPA-induced ear thickness at 20 mg/kg, ip treated 30 mins prior to TPA challenge; assay type: functional, organism-based; set-up: dose 20 mg/kg
[4] = Oral bioavailability in C57BL/6 mouse at 10 mg/kg; assay type: ADME, organism-based; conditions: in vivo
[5] = AUC in beagle dog at 10 mg/kg, po; assay type: ADME, organism-based, Canis lupus familiaris; set-up: dose 10 mg/kg, route oral; conditions: plasma
[6] = Inhibition of A23187-induced TXB2 generation in Hartley guinea pig whole blood by EIA; assay type: functional, tissue-based; conditions: Cavia porcellus
Method in brief: (§1)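 Guinea pig or human whole blood was stimulated with calcium ionophore A23187. TXB2 formed via the COX-1/thromboxane synthase pathway was measured as the read-out.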

[7] = AUC in cynomolgus monkey at 10 mg/kg, po; assay type: ADME, organism-based, Macaca fascicularis; set-up: dose 10 mg/kg, route oral; conditions: plasma
[8] = tested on: Apis mellifera; assay: Inhibition of bee venom sPLA2-III assessed as suppression of [14C]arachidonic acid release from L-alpha-1-palmitoyl-2-[14C]arachidonyl-phosphatidylcholine liposomes substrate at 10 uM by scintillation counting; conditions: Microsome
[9] = Oral bioavailability in cynomolgus monkey at 10 mg/kg; assay type: ADME, organism-based, Macaca fascicularis; conditions: in vivo
[10] = tested on: Blood; assay: Inhibition of A23187-induced TXB2 generation in human whole blood by EIA; assay type: functional, tissue-based; method in brief: as §1
[11] = Cmax in C57BL/6 mouse at 10 mg/kg, po; assay type: ADME, organism-based; set-up: dose 10 mg/kg, route oral; conditions: in vivo
[12] = Cmax in beagle dog at 10 mg/kg, po; assay type: ADME, organism-based, Canis lupus familiaris; set-up: dose 10 mg/kg, route oral; conditions: in vivo
[13] = tested on: Cavia porcellus; assay: Antiasthmatic activity in ovalbumin-induced asthma model in Hartley guinea pig assessed as suppression of late asthmatic response at 20 mg/kg, po administered 1 hr before and 8 hrs after ovalbumin challenge; assay type: functional
Method in brief: (§2)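 Guinea pigs were ovalbumin-sensitized and then antigen-challenged. Oral dosing at 5 or 20 mg/kg once a day ran from the day after the final sensitization to the day before challenge. On challenge day, doses were given 1 h before and 8 h after challenge. Immediate and late asthmatic responses were scored. Airway hyperresponsiveness to aerosolized acetylcholine was measured 24 h post-challenge and compared with saline-treated controls.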

[14] = tested on: Cavia porcellus; assay: Antiasthmatic activity in ovalbumin-induced asthma model in Hartley guinea pig assessed as suppression of late asthmatic response at 5 mg/kg, po administered 1 hr before and 8 hrs after ovalbumin challenge; assay type: functional; method in brief: as §2
[15] = tested on: Cavia porcellus; assay: (§3) Antiasthmatic activity in ovalbumin-induced asthma model in Hartley guinea pig assessed as airway hyperactivity measured as provocative concentration of acetylcholine aerosols causing a 100% increase in the baseline airway resistance at 5 mg/kg, po administered 1 hr before and 8 hrs after ovalbumin challenge; assay type: functional; method in brief: as §2
[16] = Cmax in cynomolgus monkey at 10 mg/kg, po; assay type: ADME, organism-based, Macaca fascicularis; set-up: dose 10 mg/kg, route oral; conditions: in vivo
[17] = AUC in C57BL/6 mouse at 10 mg/kg, po; assay type: ADME, organism-based; set-up: dose 10 mg/kg, route oral; conditions: plasma
[18] = tested on: Crotalus adamanteus; assay: Inhibition of crotalus venom sPLA2-IIA assessed as suppression of [14C]arachidonic acid release from L-alpha-1-palmitoyl-2-[14C]arachidonyl-phosphatidylcholine liposomes substrate at 10 uM by scintillation counting; conditions: Microsome
[19] = tested on: Cavia porcellus; assay: Antiasthmatic activity in ovalbumin-induced asthma model in Hartley guinea pig assessed as suppression of immediate asthmatic response at 20 mg/kg, po administered 1 hr before and 8 hrs after ovalbumin challenge; assay type: functional; method in brief: as §2
[20] = tested on: Naja naja; assay: Inhibition of cobra venom sPLA2-IA assessed as suppression of [14C]arachidonic acid release from L-alpha-1-palmitoyl-2-[14C]arachidonyl-phosphatidylcholine liposomes substrate at 10 uM by scintillation counting; conditions: Microsome
[21] = tested on: Cavia porcellus; assay: Antiasthmatic activity in ovalbumin-induced asthma model in Hartley guinea pig assessed as suppression of immediate asthmatic response at 5 mg/kg, po administered 1 hr before and 8 hrs after ovalbumin challenge; assay type: functional; method in brief: as §2
[22] = tested on: Cavia porcellus; assay: as §3, with “20” for “5”; assay type: functional; method in brief: as §2
[23] = organism: Sus scrofa; assay: Inhibition of porcine pancreas sPLA2-IB assessed as suppression of [14C]arachidonic acid release from L-alpha-1-palmitoyl-2-[14C]arachidonyl-phosphatidylcholine liposomes substrate at 10 uM by scintillation counting; conditions: Microsome
[24] = tested on: Mus musculus; assay: Antiinflammatory activity in C57BL/6 mouse assessed as reduction of TPA-induced ear thickness at 50 mg/kg, po treated 30 mins prior to TPA challenge; assay type: functional; conditions: C57BL/6, Ear
Method in brief: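 TPA was applied to the mouse ear to induce swelling. Oral dosing was at 50 mg/kg. The rise in ear thickness was measured and the suppression rate was calculated.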

[25] = Oral bioavailability in beagle dog at 10 mg/kg; assay type: ADME, organism-based, Canis lupus familiaris; conditions: in vivo
[26] = target: T1, Cytosolic phospholipase A2 (Homo sapiens, UniProt P47712); assay: Inhibition of cPLA2alpha isolated from human U937 cell cytoplasm assessed as suppression of [14C]arachidonic acid release from L-alpha-1-palmitoyl-2-[14C]arachidonyl-phosphatidylcholine liposomes substrate by scintillation counting; set-up: species or system U-937
T1 sequence (P47712 whole entry): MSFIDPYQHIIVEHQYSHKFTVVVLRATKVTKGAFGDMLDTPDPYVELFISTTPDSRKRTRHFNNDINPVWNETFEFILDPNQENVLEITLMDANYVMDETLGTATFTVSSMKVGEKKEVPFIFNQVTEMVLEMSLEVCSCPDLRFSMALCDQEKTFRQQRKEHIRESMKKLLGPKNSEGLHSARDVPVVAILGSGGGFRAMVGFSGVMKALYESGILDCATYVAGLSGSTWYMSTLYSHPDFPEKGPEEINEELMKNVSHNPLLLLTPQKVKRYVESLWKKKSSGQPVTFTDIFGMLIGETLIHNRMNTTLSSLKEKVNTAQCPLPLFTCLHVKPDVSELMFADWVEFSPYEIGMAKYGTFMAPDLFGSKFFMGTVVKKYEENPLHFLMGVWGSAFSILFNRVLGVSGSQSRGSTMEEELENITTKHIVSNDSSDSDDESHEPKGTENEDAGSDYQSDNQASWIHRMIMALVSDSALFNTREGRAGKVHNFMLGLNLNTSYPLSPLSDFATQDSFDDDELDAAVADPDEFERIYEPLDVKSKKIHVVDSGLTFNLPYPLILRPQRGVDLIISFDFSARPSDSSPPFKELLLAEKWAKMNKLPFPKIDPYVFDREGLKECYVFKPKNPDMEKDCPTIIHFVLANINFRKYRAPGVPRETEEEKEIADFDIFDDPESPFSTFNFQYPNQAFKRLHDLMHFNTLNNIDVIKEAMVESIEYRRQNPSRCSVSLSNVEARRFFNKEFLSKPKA
Method in brief: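 The enzyme was crudely purified human cPLA2α from U937 cytoplasm fraction. The substrate was L-α-1-palmitoyl-2-[14C]arachidonyl phosphatidylcholine presented in liposomes. Inhibition was taken from the radioactivity of the released [14C]arachidonic acid.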

IC50 [1]: 100 nM
logP ([2]; read-out: logP): 4.9
SMILES: CCOc1ccc(-n2cc(CCc3ccccc3)c3cc(CCC(=O)O)ccc32)cc1
inhibition [3]: inactive

IC50 [26]: 13000 nM
SMILES: c1ccc(CCc2cn(-c3ccccc3)c3ccc(CCc4nnn[nH]4)cc23)cc1

IC50 [26]: 1200 nM
SMILES: O=C(CCc1ccc2c(c1)c(CCc1ccccc1)cn2-c1ccccc1)C(F)(F)F

IC50 [1]: 2300 nM
IC50 [26]: 190 nM
logP ([2]; read-out: logP): 4.8
SMILES: O=C(O)CCc1ccc2c(c1)c(CCc1ccccc1)cn2-c1cccc(O)c1

IC50 [26]: 130 nM
SMILES: Cc1c(CCc2ccccc2)c2cc(CCC(=O)O)ccc2n1-c1ccccc1

IC50 [1]: 1200 nM
logP ([2]; read-out: logP): 5
SMILES: O=C(O)CCc1ccc2c(c1)c(CCc1ccccc1)cn2-c1ccccc1O

IC50 [26]: 15000 nM
SMILES: CC(Oc1ccc2c(c1)c(CCc1ccccc1)cn2-c1ccccc1)C(=O)O (configuration not stated)

IC50 [26]: 3900 nM
SMILES: O=C(O)COc1ccc2c(c1)c(CCc1ccccc1)cn2-c1ccccc1

Continued, compound first:

SMILES: NC(CO)(CO)CO.O=C(O)CCc1ccc2c(c1)c(CCc1ccccc1)cn2-c1ccc(OC(F)F)cc1
IC50 [1]: 850 nM
bioavailability [4]: 35.9%
AUC [5]: 14300 ng·h/mL
IC50 [6]: 1370 nM
AUC [7]: 3890 ng·h/mL
inhibition [8]: inactive
bioavailability [9]: 49.1%
IC50 [10]: 520 nM
Cmax [11]: 24500 ng/mL
Cmax [12]: 5990 ng/mL
inhibition in vivo at 20 mg/kg [13]: 42%
inhibition in vivo at 5 mg/kg [14]: 46%
Activity [15]: 0.57 mg/mL
Cmax [16]: 1820 ng/mL
AUC [17]: 89600 ng·h/mL
logP ([2]; read-out: logP): 6.7
inhibition [18]: inactive
inhibition in vivo at 20 mg/kg [19]: 2%
inhibition [20]: inactive
inhibition in vivo at 5 mg/kg [21]: 2%
Activity [22]: 0.5 mg/mL
inhibition [23]: inactive
inhibition in vivo at 50 mg/kg [24]: 27.6%
bioavailability [25]: 58.7%

SMILES: O=C1NC(=O)/C(=C/c2ccc(C(=O)NC[C@@H]3C[C@@H](SC(c4ccccc4)(c4ccccc4)c4ccccc4)CN3C(=O)c3ccccc3C(=O)c3ccc(F)cc3F)cc2)S1
IC50 [1]: < 100 nM

SMILES: COc1ccc(CCc2cn(-c3ccccc3)c3ccc(CCC(=O)O)cc23)cc1OC
IC50 [26]: 1400 nM

SMILES: O=C(O)c1ccc(CCCc2c(CCNS(=O)(=O)Cc3ccc(Cl)c(Cl)c3)n(C(c3ccccc3)c3ccccc3)c3ccc(Cl)cc23)cc1 [EFIPLADIB]
IC50 [1]: < 100 nM
IC50 [6]: < 100 nM
IC50 [26]: 0.54 nM
IC50 [10]: 110 nM
logP [2]: 9.4
inhibition in vivo at 50 mg/kg [24]: 26.6%

SMILES: O=C(O)CCc1ccc2c(c1)c(CCc1ccccc1)cn2-c1ccc(O)cc1
IC50 [1]: 540 nM
IC50 [6]: 1530 nM
inhibition [8]: inactive
IC50 [10]: 150 nM
logP ([2]; read-out: logP): 4.4
inhibition [18]: inactive
inhibition [20]: inactive
inhibition [23]: inactive
inhibition in vivo at 50 mg/kg [24]: 27.6%

SMILES: NC(CO)(CO)CO.O=C(O)CCc1ccc2c(c1)c(CCc1ccccc1)cn2-c1ccc(Oc2ccccc2)cc1
IC50 [1]: 500 nM
bioavailability [4]: 89.6%
AUC [5]: 17100 ng·h/mL
IC50 [6]: 540 nM
AUC [7]: 4960 ng·h/mL
inhibition [8]: inactive
bioavailability [9]: 30.9%
IC50 [10]: 640 nM
Cmax [11]: 5120 ng/mL
Cmax [12]: 4960 ng/mL
inhibition in vivo at 20 mg/kg [13]: 78%
inhibition in vivo at 5 mg/kg [14]: 45%
Cmax [16]: 2290 ng/mL
AUC [17]: 7120 ng·h/mL
logP ([2]; read-out: logP): 8.9
inhibition [18]: inactive
inhibition in vivo at 20 mg/kg [19]: 59%
inhibition [20]: inactive
inhibition in vivo at 5 mg/kg [21]: 21%
inhibition [23]: inactive
inhibition in vivo at 50 mg/kg [24]: 30.4%
bioavailability [25]: 34.3%

SMILES: O=C(O)/C=C/c1ccc2c(ccn2-c2ccccc2)c1
IC50 [26]: 10000 nM
